Data from publication PMC11301096 (iScience, 2024).
No end group written: not given here. *: point of attachment. Biotin = O=C1N[C@H]2[C@H](CS[C@H]2CCCCC(=O)*)N1

Columns and labels:
[1] = system: Hep 3B cells; assay: CCK-8 proliferative activity; format: cell-based, human; conditions: read-out: IC50, proliferation; CCK-8, 48 h, mean of n = 3
Outline: (§1)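 Cells grown in DMEM with 10% FBS and 1% antibiotics at 37°C, 5% CO2; log-phase cells used. Seeded at 4×10^3/well for 24 h, then exposed to graded doses of test compound (DMSO stock) for 48 h. CCK-8 reagent added for 1–2 h in the dark; absorbance read at 450 nm. Three independent experiments.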

[2] = system: Huh7 cells; assay: CCK-8 proliferative activity; format: cell-based, human; conditions: read-out: IC50, proliferation; CCK-8, 48 h, mean of n = 3
Outline: as §1

[3] = system: human normal hepatocyte L-O2; assay: CCK-8 proliferative activity; format: cell-based; conditions: 10 μM and 20 μM BO1, CCK-8, 48 h
Outline: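 Normal hepatocytes seeded at 4×10^3/well and incubated 24 h, then exposed to test compound for 48 h. CCK-8 reagent added for 1–2 h protected from light; absorbance measured at 450 nm. Three independent experiments.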

[4] = system: L-O2 cells; assay: Cell cycle analysis by flow cytometry; format: cell-based, human; conditions: 20 μM BO1, 48 h
Outline: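 Cells (5×10^5 per 100 mm dish) attached for 24 h, then exposed to test compound for 48 h. Cell pellets fixed in 70% ethanol for 4 h and washed twice with PBS. Stained with a DNA-content quantitation kit; cell-cycle distribution read by flow cytometry.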

[5] = system: L-O2 cells; assay: Hoechst 33258 staining; format: cell-based, human; conditions: 20 μM BO1, 48 h
Outline: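 Seeded at 4×10^4 cells/well for 24 h, then treated 48 h. Fixed in 4% tissue fixative for 15 min and stained with Hoechst 33258 for 5 min. Washed twice with PBS; nuclei viewed by fluorescence microscopy.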

[6] = In vivo xenograft model, toxicity read-outs; parameters: species or system BALB/c-Nude mice; conditions: BO1 4.57 mg/kg intraperitoneally every other day, two weeks, n = 6
Outline: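 Four-week-old male nude mice acclimatised 7 days, then implanted subcutaneously with 2×10^6 Hep 3B cells; randomised into two groups of 6. Once tumours reached 100 mm3, given 200 μL saline or test compound intraperitoneally every other day, with weighing and tumour measurement. Killed after two weeks; serum taken for ALT, AST and creatinine.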

[7] = target: HSP90A (Homo sapiens, UniProt P07900); assay: Biotinylated pull-down with western blot; format: binding; conditions: compared to samples extracted with IgG; cell extracts, 4°C, 12 h
Outline: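 Bead-bound biotin-labelled test compound (4°C, 3 h) rotated with cell extracts at 4°C for 12 h. Beads washed in ice-cold NT2 buffer (4°C, 5 min), then four more washes. Bound proteins eluted with protein elution buffer plus DTT at 37°C for 2 h. Eluates analysed by LC-MS and western blot, with an IgG pull-down as negative control.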

Substance | IC50 [1] [µM] | IC50 [2] [µM] | activity of normal hepatocytes (proliferative activity) [3] | cell cycle progression [4] | nuclear fluorescence staining [5] | histopathological examination of major organs (heart, liver, spleen, and kidney), H&E [6] | serum alanine aminotransferase (ALT) activity [6] | serum aspartate aminotransferase (AST) activity [6] | serum creatinine (CREA) activity [6] | HSP90A in samples pulled by bio-BO1 (western blot) [7]
GIGSAILSAGKSIIKGLAKGLAEHF-NH2 [BO1, Bombinin-BO1] | 15.2 | 24.9 | no significant change | not significantly affected | no significant changes | normal findings | comparable to those of control mice | comparable to those of control mice | comparable to those of control mice | 
bio-BO1: Biotin-labeled BO1 (Biotin-GIGSAILSAGKSIIKGLAKGLAEHF-NH2; SMILES CC[C@H](C)[C@H](NC(=O)CNC(=O)CCCC[C@@H]1SC[C@@H]2NC(=O)N[C@@H]21)C(=O)NCC(=O)N[C@@H](CO)C(=O)N[C@@H](C)C(=O)N[C@H](C(=O)N[C@@H](CC(C)C)C(=O)N[C@@H](CO)C(=O)N[C@@H](C)C(=O)NCC(=O)N[C@@H](CCCCN)C(=O)N[C@@H](CO)C(=O)N[C@H](C(=O)N[C@H](C(=O)N[C@@H](CCCCN)C(=O)NCC(=O)N[C@@H](CC(C)C)C(=O)N[C@@H](C)C(=O)N[C@@H](CCCCN)C(=O)NCC(=O)N[C@@H](CC(C)C)C(=O)N[C@@H](C)C(=O)N[C@@H](CCC(=O)O)C(=O)N[C@@H](Cc1c[nH]cn1)C(=O)N[C@@H](Cc1ccccc1)C(N)=O)[C@@H](C)CC)[C@@H](C)CC)[C@@H](C)CC) |  |  |  |  |  |  |  |  |  | significantly detected
